Consider twelve molecules from ChEMBL document CHEMBL1255558, “Bis-alkylamine quindolone derivatives as new antimalarial leads” (Bioorg Med Chem Lett, 2010).

A short description of data set [1]: Binding to hematin monomer.
Another data set concerns Plasmodium falciparum. Nature of the data set: Antimalarial activity against chloroquine-resistant Plasmodium falciparum W2. Format: functional, organism-based. In a few lines: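 Ring-stage parasites (1% parasitaemia in human red cells, sorbitol-synchronised) exposed to compounds for 48 h at 37 °C in RPMI-1640 with 25 mM HEPES pH 7.4 and 10% heat-inactivated human serum. Cells then fixed in 2% HCHO/PBS, stained with 1 nM YOYO-1 in PBS containing 100 mM NH₄Cl and 0.1% Triton X-100, and counted by flow cytometry (ex 488/em 520 nm). IC50 derived by curve fitting.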

Data set [2] in a line: Selectivity ratio of IC50 for human HepG2A16 cells to IC50 for Plasmodium falciparum W2. Format: ADME. In a few lines:
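Ratio of HepG2 A16 cytotoxicity IC₅₀ (48 h) to W2 IC₅₀. The W2 assay used sorbitol-synchronized ring stages at 1% parasitemia in human RBCs, 48 h at 37 °C in RPMI-1640 with 25 mM HEPES pH 7.4 and 10% heat-inactivated human serum. Cells were then fixed in 2% HCHO, stained with 1 nM YOYO-1 and counted by flow cytometry.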

Data set [3] can be described thus: Cytotoxicity against human HepG2A16 cells. Format: cell-based. In a few lines: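 HepG2 A16 human hepatic cells seeded at 1 × 10⁴ cells/well and exposed to a range of concentrations for 48 h under standard culture conditions. IC₅₀ (50% growth inhibition) read from plots of degree of cell injury against concentration.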

The structures appear in SMILES notation. pIC50: −log10 of the molar value.

Turning to `O=c1c2ccc(Cl)cc2[nH]c2c1[nH]c1ccc(Cl)cc12`, the log Kass in data set [1] was found to be 4.9. Further, the pIC50 (commonly the negative decadic logarithm of the IC50, by convention in mol/L) with Plasmodium falciparum is less than 5.00.
For `O=c1c2ccccc2[nH]c2c1[nH]c1ccccc12`, in data set [2], the selectivity ratio was less than 2. The molecule also came in with a log Kass in data set [1] of 4.7. For the same molecule, the values for the pIC50 (in data set [3]; in the data set on Plasmodium falciparum) were 4.68 and less than 5.00, respectively.
Turning to `CCN(CC)CCOc1c2ccc(Cl)cc2nc2c1[nH]c1ccc(Cl)cc12`, in the data set on Plasmodium falciparum, the negative logarithm of the IC50 (pIC50) was 6.26.
Take `CCN(CC)CCn1c2ccc(Cl)cc2c2c1c(=O)c1ccc(Cl)cc1n2CCN(CC)CC`: the selectivity ratio in data set [2] came to 31. The log Kass in data set [1] came out at 5.1. Moreover, the values for the pIC50 (in data set [3]; in the data set on Plasmodium falciparum) were 4.96 and 6.48, respectively.
As for `CCN(CC)CCOc1c2ccccc2nc2c3ccccc3n(CCN(CC)CC)c12`, the selectivity ratio in data set [2] was determined as 12. Also, the log Kass in data set [1] stood at 4.9. The pIC50 is 5.15 in data set [3] and 6.27 in the data set on Plasmodium falciparum.
In the same order, the values of `CCN(CC)CCn1c2ccccc2c2c1c(=O)c1ccccc1n2CCN(CC)CC` are 16, 4.9, 5.36 and 6.57.
As to `CCN(CC)CCOc1c2ccc(Cl)cc2nc2c1[nH]c1ccccc12`, the log Kass in data set [1] came out at 5.1. This molecule had a pIC50 in the data set with Plasmodium falciparum of 5.88.
For the molecule `CCN(CC)CCOc1c2ccc(Cl)cc2nc2c3cc(Cl)ccc3n(CCN(CC)CC)c12`, the selectivity ratio in data set [2] was determined as 98. Moreover, the log Kass in data set [1] came to 5.2. Besides, the negative logarithm of the IC50 (pIC50) in data set [3] was 5.30; in the data set with Plasmodium falciparum, 7.29.
In the same order, the values of `CCN(CC)CCOc1c2ccccc2nc2c1[nH]c1ccccc12` are 3.6, 5, 5.05 and 5.58.
In data set [1], `O=c1c2ccc(Cl)cc2[nH]c2c1[nH]c1ccccc12` came in with a log Kass of 5. Also, the pIC50 with Plasmodium falciparum was 5.07.
As for `CCN(CC)CCn1c2ccccc2c2c1c(=O)c1ccc(Cl)cc1n2CCN(CC)CC`, the selectivity ratio in data set [2] stood at 33. The log Kass in data set [1] stood at 4.9. Besides, the pIC50 in data set [3] was 5.15; in the data set with Plasmodium falciparum it was 6.69.
Taken in the same sequence, the figures for `CCN(CC)CCOc1c2ccc(Cl)cc2nc2c3ccccc3n(CCN(CC)CC)c12` were 44, 4.9, 5.10 and 6.73.
